{
  "source": "ChEMBL document CHEMBL4261533",
  "about": "“Identification of potent cholecystokinin-B receptor antagonists: synthesis, molecular modeling and anti-cancer activity against pancreatic cancer cells” (Medchemcomm, 2017)",
  "key": {"[1]": {"target": "T1, Gastrin/cholecystokinin type B receptor (Rattus norvegicus, UniProt P30553)", "T1 sequence (P30553 whole entry)": "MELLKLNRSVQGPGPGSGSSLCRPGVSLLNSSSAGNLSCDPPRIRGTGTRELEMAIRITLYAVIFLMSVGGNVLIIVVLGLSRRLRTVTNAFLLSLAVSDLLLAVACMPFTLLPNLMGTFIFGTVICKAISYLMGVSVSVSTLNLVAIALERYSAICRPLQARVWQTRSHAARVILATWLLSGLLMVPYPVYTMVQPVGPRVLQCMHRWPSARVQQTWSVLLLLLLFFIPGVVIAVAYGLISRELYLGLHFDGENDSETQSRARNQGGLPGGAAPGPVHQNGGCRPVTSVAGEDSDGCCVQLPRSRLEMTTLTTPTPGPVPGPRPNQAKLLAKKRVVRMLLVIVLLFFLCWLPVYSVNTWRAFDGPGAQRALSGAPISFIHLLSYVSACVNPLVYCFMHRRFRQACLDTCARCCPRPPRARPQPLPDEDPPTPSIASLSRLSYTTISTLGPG", "experiment": "Displacement of [125I]-BH-CCK-8 from CCK-B receptor in rat cerebral cortex plasma membrane after 1 hr by liquid scintillation counting method", "format": "cell membranes", "method_in_brief": "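Rat cerebral cortex plasma membrane (100 μg per tube), receptor solubilized in detergent. Non-specific binding defined with 1 μM unlabeled CCK-8s. Bound and free ligand separated on filter mats, counted by liquid scintillation. IC50 by non-linear least-squares fitting.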"}, "MIA PaCa-2 [2]": {"tested_on": "MIA PaCa-2", "experiment": "Cytotoxicity against human MIAPaCa2 cells assessed as reduction in cell viability after 24 hrs by MTT assay", "format": "functional, cell-based", "details": "MIA PaCa-2, 24 h", "method_in_brief": "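MiaPaca-2 cells seeded at 1000/well, incubated 24 h at 37 °C, 5% CO2, then exposed to varying compound concentrations in 200 μL standard growth medium for 24 h. MTT (5 mg/mL stock in PBS) added for 4 h at 37 °C. Formazan dissolved in DMSO, absorbance read at 540 nm. IC50 taken from dose–response graphs.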"}, "[3]": {"target": "T2, Gastrin/cholecystokinin type B receptor (Mus musculus) (UniProt P56481)", "T2 sequence (whole entry)": "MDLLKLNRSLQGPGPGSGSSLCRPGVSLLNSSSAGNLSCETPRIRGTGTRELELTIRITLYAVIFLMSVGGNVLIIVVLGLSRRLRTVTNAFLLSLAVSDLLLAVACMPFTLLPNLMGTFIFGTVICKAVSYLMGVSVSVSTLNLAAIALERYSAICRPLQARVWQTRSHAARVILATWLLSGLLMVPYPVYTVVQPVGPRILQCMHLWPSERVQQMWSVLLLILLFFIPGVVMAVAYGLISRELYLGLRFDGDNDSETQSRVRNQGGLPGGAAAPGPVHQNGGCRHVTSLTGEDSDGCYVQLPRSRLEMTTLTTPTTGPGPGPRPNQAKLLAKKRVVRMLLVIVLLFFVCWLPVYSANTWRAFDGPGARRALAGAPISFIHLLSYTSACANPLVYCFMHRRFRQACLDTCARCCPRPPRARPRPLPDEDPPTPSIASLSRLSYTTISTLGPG", "experiment": "Inhibition of CCK-B receptor in lumen perfused albino mouse stomach assessed as reduction in boc-pentagastrin-induced gastric acid secretion at 100 nM after 45 mins relative to control", "format": "functional", "method_in_brief": "(§1)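 Whole stomach excised from albino mice (25–30 g), lumen-perfused in an organ bath. Effluent pH monitored continuously with a pH probe. Acid output driven by sub-maximal Boc-pentagastrin (10 nM), measured before and 45 min after incubation with test compound. Percentage inhibition calculated.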"}, "[4]": {"target": "T2, Gastrin/cholecystokinin type B receptor (Mus musculus)", "experiment": "Inhibition of CCK-B receptor in lumen perfused albino mouse stomach assessed as reduction in boc-pentagastrin-induced gastric acid secretion after 45 mins relative to control", "format": "functional", "method_in_brief": "as §1"}, "[5]": {"target": "T3, Gastrin/cholecystokinin type B receptor (Homo sapiens, UniProt P32239)", "T3 sequence (P32239 whole entry)": "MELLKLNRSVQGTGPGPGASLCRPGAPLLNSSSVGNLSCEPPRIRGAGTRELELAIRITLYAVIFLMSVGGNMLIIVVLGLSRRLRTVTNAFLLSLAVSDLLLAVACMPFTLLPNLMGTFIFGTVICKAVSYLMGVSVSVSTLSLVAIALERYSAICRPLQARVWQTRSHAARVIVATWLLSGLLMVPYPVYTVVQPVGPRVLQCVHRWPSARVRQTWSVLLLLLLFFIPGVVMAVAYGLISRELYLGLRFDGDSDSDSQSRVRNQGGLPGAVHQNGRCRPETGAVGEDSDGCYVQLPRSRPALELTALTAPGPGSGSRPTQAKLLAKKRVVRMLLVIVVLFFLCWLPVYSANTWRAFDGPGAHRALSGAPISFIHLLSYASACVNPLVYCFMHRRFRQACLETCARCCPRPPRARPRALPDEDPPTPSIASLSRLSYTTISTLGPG", "experiment": "Displacement of [125I]-gastrin17 from CCK-B receptor (unknown origin)"}, "[6]": {"target": "T2, Gastrin/cholecystokinin type B receptor (Mus musculus)", "experiment": "Inhibition of CCK-B receptor in lumen perfused albino mouse stomach assessed as reduction in boc-pentagastrin-induced gastric acid secretion at 1 uM after 45 mins relative to control", "format": "functional", "method_in_brief": "as §1"}, "MIA PaCa-2 [7]": {"tested_on": "MIA PaCa-2", "experiment": "Cytotoxicity against human MIAPaCa2 cells assessed as reduction in cell viability at 1 to 10 uM after 72 hrs by MTT assay", "format": "functional, cell-based"}, "MIA PaCa-2 [8]": {"tested_on": "MIA PaCa-2", "experiment": "Inhibition of boc-pentagastrin-induced cell proliferation in human MIAPaCa2 cells at 1 to 10 uM up to 120 hrs by MTT assay", "format": "functional, cell-based", "method_in_brief": "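MiaPaca-2 cells seeded at 4000/well in 10% FCS-DMEM, then made quiescent for 24 h in incomplete medium. Boc-pentagastrin and/or antagonist (1 or 10 μM) added in incomplete medium; medium with the same concentrations replaced daily. MTT read after 48–120 h, absorbance at 540 nm. DMSO control at each time point set as 100%.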"}, "[9]": {"target": "T2, Gastrin/cholecystokinin type B receptor (Mus musculus)", "experiment": "Inhibition of CCK-B receptor in lumen perfused albino mouse stomach assessed as reduction in boc-pentagastrin-induced gastric acid secretion at 300 nM after 45 mins relative to control", "format": "functional", "method_in_brief": "as §1"}},
  "note": "Active and inactive are the calls of the source. No cut-off for these calls is given here.",
  "data": [
    {"smiles": "O=C1Nc2ccccc2/C1=N/Nc1nc2ccccc2c(=O)n1-c1cccc(Br)c1", "values": [
      {"measurement": "IC50", "setting": "[1]", "value": 19.5, "unit": "nM"},
      {"measurement": "IC50", "setting": "MIA PaCa-2 [2]", "value": 200000, "unit": "nM"},
      {"measurement": "inhibition", "setting": "[3]", "value": 62, "unit": "%"},
      {"measurement": "inhibition", "setting": "[4]", "value": "Dose-dependent effect"}
    ]},
    {"smiles": "CCOc1ccc(NC(=S)NNc2nc3ccccc3c(=O)n2-c2ccc(Cl)cc2)cc1", "values": [
      {"measurement": "IC50", "setting": "[1]", "value": 9.71, "unit": "nM"},
      {"measurement": "IC50", "setting": "MIA PaCa-2 [2]", "value": 80000, "unit": "nM"},
      {"measurement": "inhibition", "setting": "[3]", "value": 53, "unit": "%"},
      {"measurement": "inhibition", "setting": "[4]", "value": "Dose-dependent effect"}
    ]},
    {"smiles": "CCOc1ccc(-n2c(N/N=C3\\C(=O)Nc4ccccc43)nc3ccccc3c2=O)cc1", "values": [
      {"measurement": "IC50", "setting": "[1]", "value": 17.4, "unit": "nM"},
      {"measurement": "IC50", "setting": "MIA PaCa-2 [2]", "value": 80000, "unit": "nM"},
      {"measurement": "inhibition", "setting": "[3]", "value": 48, "unit": "%"},
      {"measurement": "inhibition", "setting": "[4]", "value": "Dose-dependent effect"}
    ]},
    {"smiles": "CNc1cccc(NC(=O)NC2N=C(c3ccccn3)c3ccccc3N(CC(=O)C(C)(C)C)C2=O)c1", "note": "(stereo not drawn)", "values": [
      {"measurement": "IC50", "setting": "[5]", "value": 0.1, "unit": "nM"}
    ]},
    {"smiles": "O=C1Nc2ccccc2/C1=N/Nc1nc2ccccc2c(=O)n1-c1ccc(Cl)cc1", "values": [
      {"measurement": "IC50", "setting": "MIA PaCa-2 [2]", "value": 100000, "unit": "nM"},
      {"measurement": "inhibition", "setting": "[3]", "value": 58, "unit": "%"},
      {"measurement": "inhibition", "setting": "[4]", "value": "Dose-dependent effect"}
    ]},
    {"smiles": "O=C(O)c1cccc(NC(=S)NNc2nc3ccccc3c(=O)n2-c2ccccc2)c1", "values": [
      {"measurement": "IC50", "setting": "[1]", "value": 975, "unit": "nM"},
      {"measurement": "IC50", "setting": "MIA PaCa-2 [2]", "value": 180000, "unit": "nM"},
      {"measurement": "inhibition", "setting": "[6]", "value": 48, "unit": "%"},
      {"measurement": "inhibition", "setting": "[4]", "value": "Dose-dependent effect"}
    ]},
    {"smiles": "O=C(O)c1cccc(NC(=S)NNc2nc3ccccc3c(=O)n2-c2ccc(Br)cc2)c1", "values": [
      {"measurement": "IC50", "setting": "[1]", "value": 0.2, "unit": "nM"},
      {"measurement": "IC50", "setting": "MIA PaCa-2 [2]", "value": 200000, "unit": "nM"},
      {"measurement": "inhibition", "setting": "[3]", "value": 39, "unit": "%"},
      {"measurement": "inhibition", "setting": "[4]", "value": "Dose-dependent effect"}
    ]},
    {"smiles": "CCOc1ccc(-n2c(NNC(=S)Nc3ccc(Br)cc3)nc3ccccc3c2=O)cc1", "values": [
      {"measurement": "IC50", "setting": "[1]", "value": 2, "unit": "nM"},
      {"measurement": "IC50", "setting": "MIA PaCa-2 [2]", "value": 10000, "unit": "nM"},
      {"measurement": "Activity", "setting": "MIA PaCa-2 [7]", "value": "Active"},
      {"measurement": "inhibition", "setting": "MIA PaCa-2 [8]", "value": "Active"},
      {"measurement": "inhibition", "setting": "[3]", "value": 39, "unit": "%"},
      {"measurement": "inhibition", "setting": "[4]", "value": "Dose-dependent effect"}
    ]},
    {"smiles": "Cc1cccc(NC(=O)NC2N=C(c3ccccc3)c3ccccc3N(C)C2=O)c1", "note": "(stereo not drawn)", "values": [
      {"measurement": "IC50", "setting": "MIA PaCa-2 [2]", "value": 1.8, "unit": "nM"}
    ]},
    {"smiles": "CCOc1ccc(-n2c(NNC(=S)Nc3cccc(C(=O)O)c3)nc3ccccc3c2=O)cc1", "values": [
      {"measurement": "IC50", "setting": "[1]", "value": 0.66, "unit": "nM"},
      {"measurement": "IC50", "setting": "MIA PaCa-2 [2]", "value": 280000, "unit": "nM"},
      {"measurement": "inhibition", "setting": "[3]", "value": 58, "unit": "%"},
      {"measurement": "inhibition", "setting": "[4]", "value": "Dose-dependent effect"}
    ]},
    {"smiles": "Cc1ccc(-n2c(N/N=C3\\C(=O)Nc4ccccc43)nc3ccccc3c2=O)cc1", "values": [
      {"measurement": "IC50", "setting": "[1]", "value": 56.5, "unit": "nM"},
      {"measurement": "IC50", "setting": "MIA PaCa-2 [2]", "value": 10000, "unit": "nM"},
      {"measurement": "Activity", "setting": "MIA PaCa-2 [7]", "value": "Active"},
      {"measurement": "inhibition", "setting": "MIA PaCa-2 [8]", "value": "Active"},
      {"measurement": "inhibition", "setting": "[9]", "value": 67, "unit": "%"},
      {"measurement": "inhibition", "setting": "[4]", "value": "Dose-dependent effect"}
    ]},
    {"smiles": "O=C1Nc2ccccc2/C1=N/Nc1nc2ccccc2c(=O)n1-c1cccc(Cl)c1", "values": [
      {"measurement": "IC50", "setting": "[1]", "value": 384, "unit": "nM"},
      {"measurement": "IC50", "setting": "MIA PaCa-2 [2]", "value": 92000, "unit": "nM"},
      {"measurement": "inhibition", "setting": "[3]", "value": 58, "unit": "%"},
      {"measurement": "inhibition", "setting": "[4]", "value": "Dose-dependent effect"}
    ]},
    {"smiles": "O=C(O)c1cccc(NC(=S)NNc2nc3ccccc3c(=O)n2-c2cccc(Br)c2)c1", "values": [
      {"measurement": "IC50", "setting": "[1]", "value": 8.64, "unit": "nM"},
      {"measurement": "IC50", "setting": "MIA PaCa-2 [2]", "value": 150000, "unit": "nM"},
      {"measurement": "inhibition", "setting": "[3]", "value": 62, "unit": "%"},
      {"measurement": "inhibition", "setting": "[4]", "value": "Dose-dependent effect"}
    ]},
    {"smiles": "CCOc1ccc(-n2c(NNC(=S)Nc3ccc(Cl)cc3)nc3ccccc3c2=O)cc1", "values": [
      {"measurement": "IC50", "setting": "[1]", "value": 11.5, "unit": "nM"},
      {"measurement": "IC50", "setting": "MIA PaCa-2 [2]", "value": 250000, "unit": "nM"},
      {"measurement": "inhibition", "setting": "[3]", "value": 58, "unit": "%"},
      {"measurement": "inhibition", "setting": "[4]", "value": "Dose-dependent effect"}
    ]}
  ]
}
